Results: paper PMC9002156 (Journal of Biomedical Research, 2022)
Like-named read-outs stand apart in the source and are kept apart here.

Experiments:
[1] = Stability of stock solutions in acetonitrile; format: physicochemical; conditions: in acetonitrile at −20 °C
In short: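 Separate acetonitrile stocks were made: 10 μg/mL for each analyte and 1 mg/mL for the internal standard. They were vortexed, briefly sonicated and stored at −20 °C. Analyte stability was examined after 2 months at −20 °C. Read-out was LC-MS/MS quantification.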

[2] = Plasma concentrations in CAD patients after oral Plavix 75 mg; format: in vivo; conditions: human
In short: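 Venous blood (3 mL) from CAD patients was drawn into EDTA/DTT tubes before dosing and at 0.5, 1, 2, 2.5, 3, 3.5, 6, 8, 12 and 24 h after dosing. MPB (500 mmol/L stock) was added at once, then spun 16 000 g for 10 min and held at −80 °C. Read-out was LC-MS/MS on C18 at 40 °C, 0.1% formic acid:acetonitrile (1:19), 1 mL/min. Thiol metabolite was measured as derivative. Calibration used peak area with internal standard, weighted 1/x2. Mean±SD, n=3.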

[3] = format: in vitro ADME, human; conditions: mean±SD; for Found, after three-thaw cycles / Found, at –80 °C for 45 days / Found, plasma at room temperature for 8 hours: human plasma; for Found, extract at room temperature for 8 hours / Found, extract in the auto-sampler at 4 °C for 24 hours: plasma extract
[4] = tested on: CYP2C19; conditions: cited from earlier work
[5] = tested on: carboxylesterases; conditions: cited from earlier work

| SMILES | Time stock solutions were stable [1] | Cmax [2] | Found, after three-thaw cycles ([3]; added 0.2 ng/mL) | Found, at –80 °C for 45 days ([3]; added 0.2 ng/mL) | Found, plasma at room temperature for 8 hours ([3]; added 0.2 ng/mL) | Found, after three-thaw cycles ([3]; added 10 ng/mL) | Found, at –80 °C for 45 days ([3]; added 10 ng/mL) | Found, plasma at room temperature for 8 hours ([3]; added 10 ng/mL) | Found, extract at room temperature for 8 hours ([3]; added 0.2 ng/mL) | Found, extract in the auto-sampler at 4 °C for 24 hours ([3]; added 0.2 ng/mL) | Found, extract at room temperature for 8 hours ([3]; added 10 ng/mL) | Found, extract in the auto-sampler at 4 °C for 24 hours ([3]; added 10 ng/mL) | Contribution of CYP2C19 to metabolism, second step ([4]; 2-Oxo-CLP to active metabolite) | Contribution of CYP2C19 to metabolism, first step ([4]; clopidogrel metabolized to 2-Oxo-CLP) | Portion hydrolyzed into inactive metabolites by carboxylesterases [5] |
| --- | --- | --- | --- | --- | --- | --- | --- | --- | --- | --- | --- | --- | --- | --- | --- |
| CC#C[C@]1(O)CC[C@H]2[C@@H]3CCC4=CC(=O)CCC4=C3[C@@H](c3ccc(N(C)C)cc3)C[C@@]21C [IS, Mifepristone] | at least 2 months |  |  |  |  |  |  |  |  |  |  |  |  |  |  |
| COC(=O)[C@H](c1ccccc1Cl)N1CCc2sccc2C1 [Clopidogrel, (+)-(S)-methyl 2-(2-chlorophenyl)-2-(6,7-dihydrothieno[3,2-c]pyridine-5(4H)-yl)acetate] | at least 2 months | 17 ng/mL | 0.2 ± 0.0 ng/mL | 0.2 ± 0.0 ng/mL | 0.2 ± 0.0 ng/mL | 10.1 ± 0.8 ng/mL | 10.1 ± 0.2 ng/mL | 10.4 ± 0.8 ng/mL | 0.2 ± 0.0 ng/mL | 0.2 ± 0.0 ng/mL | 10.0 ± 1.4 ng/mL | 10.0 ± 0.8 ng/mL | 20% | 45% | approximately 85% |
